Measurements taken from ChEMBL document CHEMBL4325842, “Design, synthesis, and biological evaluation of novel aminopyrimidinylisoindolines as AXL kinase inhibitors” (Bioorg Med Chem Lett, 2018).
pIC50: −log10 of the molar value.

What was measured:
A549 = experiment: Antiproliferative activity against human A549 cells after 2 days by spectrophotometric analysis; format: functional; conditions: A549, 48 h
U-87 MG = experiment: Antiproliferative activity against human U87MG cells after 2 days by spectrophotometric analysis; format: functional, U-87MG ATCC; conditions: 48 h
OVCAR-3 = experiment: Antiproliferative activity against human OVCAR3 cells after 2 days by spectrophotometric analysis; format: functional; conditions: OVCAR-3, 48 h
Procedure, shortened: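 Cells from ATCC were kept in RPMI 1640 with 5% FBS. They were exposed to graded concentrations in DMSO/RPMI for 48 h at 37 C under 5% CO2, then fixed with 50% trichloroacetic acid. Cellular protein was read at 540 nm at time zero and at 48 h, with and without compound. TGI (100% growth inhibition) was taken from the concentration-response curve.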

[1] = biological target: Tyrosine-protein kinase ABL1 (Homo sapiens) (UniProt P00519); experiment: Inhibition of human ABL1 at 10 uM using EAIYAAPFAKKK as substrate by [gamma-33P]-ATP assay relative to control
Procedure, shortened: (§1)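 Commercial kinase panel screen at a single concentration of 10 μM. % inhibition was calculated as 100 minus % activity.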

[2] = biological target: RAC-alpha serine/threonine-protein kinase (Homo sapiens) (UniProt P31749); experiment: Inhibition of human AKT1 at 10 uM using KGSGSGRPRTSSFAEG as substrate by [gamma-33P]-ATP assay relative to control; procedure, shortened: as §1
Chain of RAC-alpha serine/threonine-protein kinase (Homo sapiens) (P31749 whole entry): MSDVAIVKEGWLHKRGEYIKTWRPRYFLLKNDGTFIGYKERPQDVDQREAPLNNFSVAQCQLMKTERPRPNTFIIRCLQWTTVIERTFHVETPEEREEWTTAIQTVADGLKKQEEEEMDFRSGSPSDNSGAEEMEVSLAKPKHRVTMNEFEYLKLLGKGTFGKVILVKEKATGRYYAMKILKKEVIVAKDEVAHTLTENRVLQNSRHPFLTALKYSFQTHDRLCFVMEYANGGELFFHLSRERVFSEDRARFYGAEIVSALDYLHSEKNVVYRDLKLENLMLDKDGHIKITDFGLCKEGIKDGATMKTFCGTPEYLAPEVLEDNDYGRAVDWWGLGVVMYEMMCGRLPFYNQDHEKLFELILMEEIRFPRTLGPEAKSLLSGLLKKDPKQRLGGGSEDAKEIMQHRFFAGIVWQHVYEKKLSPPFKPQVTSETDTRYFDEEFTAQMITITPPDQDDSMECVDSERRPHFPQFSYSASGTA

[3] = biological target: Tyrosine-protein kinase receptor UFO (Homo sapiens) (UniProt P30530); experiment: Inhibition of human AXL at 10 uM using EAIYAAPFAKKK as substrate by [gamma-33P]-ATP assay relative to control; procedure, shortened: as §1
Chain of Tyrosine-protein kinase receptor UFO (Homo sapiens) (P30530 whole entry): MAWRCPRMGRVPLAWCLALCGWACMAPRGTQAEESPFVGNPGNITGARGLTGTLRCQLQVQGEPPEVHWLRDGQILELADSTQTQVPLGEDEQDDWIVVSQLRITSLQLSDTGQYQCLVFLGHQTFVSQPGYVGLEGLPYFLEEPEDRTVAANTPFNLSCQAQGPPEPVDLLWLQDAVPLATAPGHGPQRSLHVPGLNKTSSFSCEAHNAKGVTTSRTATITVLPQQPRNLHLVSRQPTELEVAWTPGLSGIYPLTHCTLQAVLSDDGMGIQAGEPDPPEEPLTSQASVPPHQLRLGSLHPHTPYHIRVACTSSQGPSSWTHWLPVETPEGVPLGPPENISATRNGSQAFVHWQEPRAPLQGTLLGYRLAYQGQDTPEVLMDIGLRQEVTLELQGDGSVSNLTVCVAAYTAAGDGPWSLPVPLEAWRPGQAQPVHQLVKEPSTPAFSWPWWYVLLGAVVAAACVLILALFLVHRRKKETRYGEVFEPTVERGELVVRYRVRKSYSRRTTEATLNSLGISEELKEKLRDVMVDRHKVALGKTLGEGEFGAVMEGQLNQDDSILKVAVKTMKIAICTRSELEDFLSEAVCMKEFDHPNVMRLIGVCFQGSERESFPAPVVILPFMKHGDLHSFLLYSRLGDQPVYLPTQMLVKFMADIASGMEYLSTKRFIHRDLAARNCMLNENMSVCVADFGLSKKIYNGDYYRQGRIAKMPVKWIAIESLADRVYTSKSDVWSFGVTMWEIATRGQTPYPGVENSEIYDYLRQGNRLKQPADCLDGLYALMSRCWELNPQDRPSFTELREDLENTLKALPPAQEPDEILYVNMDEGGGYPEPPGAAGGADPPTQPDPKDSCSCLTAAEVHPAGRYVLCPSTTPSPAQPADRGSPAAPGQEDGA

[4] = biological target: Hepatocyte growth factor receptor (Homo sapiens) (UniProt P08581); experiment: Inhibition of human c-MET at 10 uM using KKKSPGEYVNIEFG as substrate by [gamma-33P]-ATP assay relative to control
Procedure, shortened: (§2)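 Kinase-panel profiling (50 oncogenic kinases) run by an outside contract service. The test compound was tested at a single concentration of 10 μM. Percent inhibition was calculated as 100 minus % remaining activity.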

[5] = biological target: Mitogen-activated protein kinase 8 (Homo sapiens) (UniProt P45983); experiment: Inhibition of human JNK1 at 10 uM using ATF2 as substrate by [gamma-33P]-ATP assay relative to control; procedure, shortened: as §1
[6] = biological target: Tyrosine-protein kinase Lck (Homo sapiens) (UniProt P06239); experiment: Inhibition of human LCK at 10 uM using poly[Glu:Tyr] (4:1) as substrate by [gamma-33P]-ATP assay relative to control; procedure, shortened: as §1
[7] = biological target: Serine/threonine-protein kinase 26 (Homo sapiens) (UniProt Q9P289); experiment: Inhibition of human MST4 at 10 uM using MBP as substrate by [gamma-33P]-ATP assay relative to control; procedure, shortened: as §1
Chain of Serine/threonine-protein kinase 26 (Homo sapiens) (Q9P289 2-416 limits assumed): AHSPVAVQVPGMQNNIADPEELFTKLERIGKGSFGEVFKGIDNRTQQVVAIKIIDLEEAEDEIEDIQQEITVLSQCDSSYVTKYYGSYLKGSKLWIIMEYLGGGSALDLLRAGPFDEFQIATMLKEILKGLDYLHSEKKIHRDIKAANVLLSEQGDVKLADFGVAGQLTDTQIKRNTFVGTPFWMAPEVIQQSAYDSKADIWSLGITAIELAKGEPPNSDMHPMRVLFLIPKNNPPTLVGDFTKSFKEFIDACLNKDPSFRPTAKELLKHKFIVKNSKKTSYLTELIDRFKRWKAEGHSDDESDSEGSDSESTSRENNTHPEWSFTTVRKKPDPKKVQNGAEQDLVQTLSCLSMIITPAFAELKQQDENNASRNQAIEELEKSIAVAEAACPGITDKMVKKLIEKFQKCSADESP

[8] = biological target: Muscle, skeletal receptor tyrosine-protein kinase (Homo sapiens) (UniProt O15146); experiment: Inhibition of human MUSK at 10 uM using MBP as substrate by [gamma-33P]-ATP assay relative to control; procedure, shortened: as §1
Chain of Muscle, skeletal receptor tyrosine-protein kinase (Homo sapiens) (O15146 whole entry): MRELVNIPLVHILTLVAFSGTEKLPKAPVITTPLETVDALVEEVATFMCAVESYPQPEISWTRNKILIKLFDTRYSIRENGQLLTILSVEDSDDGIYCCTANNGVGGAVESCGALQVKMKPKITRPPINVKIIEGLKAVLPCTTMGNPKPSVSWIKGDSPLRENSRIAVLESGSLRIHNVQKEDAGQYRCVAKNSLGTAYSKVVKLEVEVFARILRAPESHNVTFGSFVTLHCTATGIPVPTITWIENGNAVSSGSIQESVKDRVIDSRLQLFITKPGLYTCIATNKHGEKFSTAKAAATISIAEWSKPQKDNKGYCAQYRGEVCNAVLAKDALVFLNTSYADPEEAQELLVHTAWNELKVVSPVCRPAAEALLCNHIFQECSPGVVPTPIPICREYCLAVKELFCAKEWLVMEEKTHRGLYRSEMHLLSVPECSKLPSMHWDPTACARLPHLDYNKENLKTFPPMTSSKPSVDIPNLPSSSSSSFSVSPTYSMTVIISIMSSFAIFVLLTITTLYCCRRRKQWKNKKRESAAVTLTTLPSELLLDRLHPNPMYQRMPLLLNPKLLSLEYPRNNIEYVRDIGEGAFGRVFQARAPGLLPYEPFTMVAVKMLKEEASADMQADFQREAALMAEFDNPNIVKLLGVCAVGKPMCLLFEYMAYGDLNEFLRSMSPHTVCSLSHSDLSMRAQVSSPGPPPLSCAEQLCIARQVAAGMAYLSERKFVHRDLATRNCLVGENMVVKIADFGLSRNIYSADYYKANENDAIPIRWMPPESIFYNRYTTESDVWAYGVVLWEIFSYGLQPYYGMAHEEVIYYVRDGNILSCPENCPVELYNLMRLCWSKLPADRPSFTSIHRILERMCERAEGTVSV

[9] = biological target: DNA-dependent protein kinase catalytic subunit (Homo sapiens) (UniProt P78527); experiment: Inhibition of human DNA-PK at 10 uM using EPPLSQEAFADLWKK as substrate by [gamma-33P]-ATP assay relative to control; procedure, shortened: as §1
[10] = biological target: Epidermal growth factor receptor (Homo sapiens) (UniProt P00533); experiment: Inhibition of human EGFR at 10 uM using poly[Glu:Tyr] (4:1) as substrate by [gamma-33P]-ATP assay relative to control; procedure, shortened: as §1
[11] = biological target: Ephrin type-A receptor 1 (Homo sapiens) (UniProt P21709); experiment: Inhibition of human EPHA1 at 10 uM using poly[Glu:Tyr] (4:1) as substrate by [gamma-33P]-ATP assay relative to control; procedure, shortened: as §1
Chain of Ephrin type-A receptor 1 (Homo sapiens) (P21709 whole entry): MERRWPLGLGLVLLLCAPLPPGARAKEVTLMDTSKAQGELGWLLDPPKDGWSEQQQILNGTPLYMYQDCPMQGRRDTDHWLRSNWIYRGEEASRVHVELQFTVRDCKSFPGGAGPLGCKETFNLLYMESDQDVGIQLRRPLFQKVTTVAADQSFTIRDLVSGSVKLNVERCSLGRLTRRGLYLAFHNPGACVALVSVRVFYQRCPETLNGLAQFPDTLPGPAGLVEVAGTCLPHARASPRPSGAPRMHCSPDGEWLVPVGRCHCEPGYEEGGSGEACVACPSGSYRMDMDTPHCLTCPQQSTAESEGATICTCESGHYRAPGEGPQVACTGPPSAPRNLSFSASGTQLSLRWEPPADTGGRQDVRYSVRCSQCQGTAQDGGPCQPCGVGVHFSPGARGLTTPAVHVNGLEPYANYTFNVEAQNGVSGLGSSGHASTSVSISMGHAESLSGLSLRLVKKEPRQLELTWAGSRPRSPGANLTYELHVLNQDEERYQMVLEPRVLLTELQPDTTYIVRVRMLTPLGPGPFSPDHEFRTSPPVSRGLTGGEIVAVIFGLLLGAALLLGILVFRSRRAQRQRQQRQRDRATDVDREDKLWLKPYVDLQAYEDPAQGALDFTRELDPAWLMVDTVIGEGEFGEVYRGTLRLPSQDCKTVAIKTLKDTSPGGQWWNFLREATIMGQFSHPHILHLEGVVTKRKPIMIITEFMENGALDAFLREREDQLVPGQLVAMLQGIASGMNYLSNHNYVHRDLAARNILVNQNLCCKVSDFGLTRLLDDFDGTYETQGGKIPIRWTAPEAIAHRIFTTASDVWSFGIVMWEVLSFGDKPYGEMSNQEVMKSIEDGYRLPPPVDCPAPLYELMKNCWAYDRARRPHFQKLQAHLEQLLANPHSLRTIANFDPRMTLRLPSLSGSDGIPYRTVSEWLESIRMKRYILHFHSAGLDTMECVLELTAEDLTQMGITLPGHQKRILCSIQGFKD

[12] = biological target: Tyrosine-protein kinase Fgr (Homo sapiens) (UniProt P09769); experiment: Inhibition of human FGR at 10 uM using poly[Glu:Tyr] (4:1) as substrate by [gamma-33P]-ATP assay relative to control; procedure, shortened: as §1
[13] = biological target: Vascular endothelial growth factor receptor 1 (Homo sapiens) (UniProt P17948); experiment: Inhibition of human FLT1 at 10 uM using poly[Glu:Tyr] (4:1) as substrate by [gamma-33P]-ATP assay relative to control; procedure, shortened: as §1
[14] = biological target: T1, Serine/threonine-protein kinase PLK1 (Homo sapiens, UniProt P53350); experiment: Inhibition of human PLK1 at 10 uM using casein as substrate by [gamma-33P]-ATP assay relative to control; procedure, shortened: as §2
T1 sequence (P53350 whole entry): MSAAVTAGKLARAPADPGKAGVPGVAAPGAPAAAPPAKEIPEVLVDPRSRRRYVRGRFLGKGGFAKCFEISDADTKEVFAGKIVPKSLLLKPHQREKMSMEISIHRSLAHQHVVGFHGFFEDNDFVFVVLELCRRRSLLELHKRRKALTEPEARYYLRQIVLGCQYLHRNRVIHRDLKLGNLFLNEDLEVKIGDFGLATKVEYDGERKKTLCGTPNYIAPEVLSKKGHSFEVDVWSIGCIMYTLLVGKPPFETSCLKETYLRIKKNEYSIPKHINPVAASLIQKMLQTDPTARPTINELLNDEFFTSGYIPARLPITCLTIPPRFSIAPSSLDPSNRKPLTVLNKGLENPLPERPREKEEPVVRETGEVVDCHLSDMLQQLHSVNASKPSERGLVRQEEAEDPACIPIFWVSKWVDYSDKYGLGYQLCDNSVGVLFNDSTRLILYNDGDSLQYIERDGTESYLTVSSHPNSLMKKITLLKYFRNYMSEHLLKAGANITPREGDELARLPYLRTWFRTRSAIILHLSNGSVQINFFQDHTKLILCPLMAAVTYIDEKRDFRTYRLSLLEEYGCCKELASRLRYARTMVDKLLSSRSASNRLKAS

[15] = biological target: Macrophage-stimulating protein receptor (Homo sapiens) (UniProt Q04912); experiment: Inhibition of human RON at 10 uM using KKSRGDYMTMQIG as substrate by [gamma-33P]-ATP assay relative to control; procedure, shortened: as §2
[16] = biological target: Angiopoietin-1 receptor (Homo sapiens) (UniProt Q02763); experiment: Inhibition of human TIE2 at 10 uM using poly[Glu:Tyr] (4:1) as substrate by [gamma-33P]-ATP assay relative to control; procedure, shortened: as §2
[17] = biological target: High affinity nerve growth factor receptor (Homo sapiens) (UniProt P04629); experiment: Inhibition of human TRKA at 10 uM using poly[Glu:Tyr] (4:1) as substrate by [gamma-33P]-ATP assay relative to control; procedure, shortened: as §2
Chain of High affinity nerve growth factor receptor (Homo sapiens) (P04629 33-796 limits assumed): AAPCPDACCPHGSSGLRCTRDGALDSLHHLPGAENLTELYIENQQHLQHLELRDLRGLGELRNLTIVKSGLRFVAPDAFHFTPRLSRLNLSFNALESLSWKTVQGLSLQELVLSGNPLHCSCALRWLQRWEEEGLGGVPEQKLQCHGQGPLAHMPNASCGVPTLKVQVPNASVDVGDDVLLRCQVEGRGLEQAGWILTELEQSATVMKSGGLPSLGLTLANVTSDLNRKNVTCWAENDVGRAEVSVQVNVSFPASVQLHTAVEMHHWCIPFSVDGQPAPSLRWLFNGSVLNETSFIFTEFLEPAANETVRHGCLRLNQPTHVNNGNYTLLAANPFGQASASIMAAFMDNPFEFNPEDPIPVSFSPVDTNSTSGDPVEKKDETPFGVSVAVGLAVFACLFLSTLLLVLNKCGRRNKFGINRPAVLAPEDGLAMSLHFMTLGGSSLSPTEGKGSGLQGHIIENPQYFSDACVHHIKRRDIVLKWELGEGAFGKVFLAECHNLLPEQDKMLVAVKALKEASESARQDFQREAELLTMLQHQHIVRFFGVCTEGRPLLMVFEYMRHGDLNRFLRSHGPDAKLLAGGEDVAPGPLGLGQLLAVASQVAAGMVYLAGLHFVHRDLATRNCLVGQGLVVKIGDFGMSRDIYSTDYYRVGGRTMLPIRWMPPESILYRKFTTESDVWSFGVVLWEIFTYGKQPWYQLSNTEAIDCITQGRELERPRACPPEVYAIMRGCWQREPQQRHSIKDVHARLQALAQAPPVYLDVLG

Aurora kinase A = Aurora kinase A (Homo sapiens, UniProt O14965); experiment: Inhibition of human AuroraA using [H-LRRASLG] as substrate by [gamma-33P]-ATP assay
[18] = biological target: Tyrosine-protein kinase Mer (Homo sapiens, UniProt Q12866); experiment: Inhibition of human MER using poly[Glu:Tyr] (4:1) as substrate by [gamma-33P]-ATP assay
Focal adhesion kinase 1 = Focal adhesion kinase 1 (Homo sapiens, UniProt Q05397); experiment: Inhibition of human FAK using poly[Glu:Tyr] (4:1) as substrate by [gamma-33P]-ATP assay
[19] = biological target: T1, Serine/threonine-protein kinase PLK1; experiment: Inhibition of human PLK1 using casein as substrate by [gamma-33P]-ATP assay
[20] = biological target: Tyrosine-protein kinase SYK (Homo sapiens, UniProt P43405); experiment: Inhibition of human SYK using poly[Glu:Tyr] (4:1) as substrate by [gamma-33P]-ATP assay
[21] = biological target: Tyrosine-protein kinase receptor TYRO3 (Homo sapiens, UniProt Q06418); experiment: Inhibition of human TYRO3 using poly[Glu:Tyr] (4:1) as substrate by [gamma-33P]-ATP assay
IMR-32 = experiment: Antiproliferative activity against human IMR32 cells after 2 days by spectrophotometric analysis; format: functional; conditions: IMR-32, 48 h
HCT-116 = experiment: Antiproliferative activity against human HCT116 cells after 2 days by spectrophotometric analysis; format: functional; conditions: HCT-116, 48 h
HT-1080 = experiment: Antiproliferative activity against human HT1080 cells after 2 days by spectrophotometric analysis; format: functional; conditions: HT-1080, 48 h

GI50 (A549): 1300 nM
GI50 (U-87 MG): 22100 nM
GI50 (OVCAR-3): 970 nM
inhibition [1]: 63.1%
inhibition [2]: -3.6%
inhibition [3]: 92.1%
inhibition [4]: 17.9%
inhibition [5]: 45.1%
inhibition [6]: 84.1%
inhibition [7]: 25.3%
inhibition [8]: 66.6%
inhibition [9]: -4%
inhibition [10]: 2%
inhibition [11]: 13.1%
inhibition [12]: 80.6%
inhibition [13]: 49%
inhibition [14]: 95.2%
inhibition [15]: 40.1%
inhibition [16]: 65.4%
inhibition [17]: 92.2%
pIC50 (Aurora kinase A): 8.52
pIC50 [18]: 7.60
pIC50 (Focal adhesion kinase 1): 7.96
pIC50 [19]: 8.06
pIC50 [20]: 8.29
pIC50 [21]: 7.30
GI50 (HCT-116): 420 nM
GI50 (HT-1080): 1800 nM
SMILES: CC(=O)N1CCN(c2ccc(Nc3ncc(C(F)(F)F)c(N4Cc5cccc(N(C)S(C)(=O)=O)c5C4)n3)cc2)CC1
GI50 (IMR-32): 260 nM
